Measurements published in ChEMBL document CHEMBL1649400, “Synthesis and antitumor activity of ureas containing pyrimidinyl group” (Eur J Med Chem, 2011).

What was measured:
Format in all cases: functional, cell-based
KB = experiment: Cytotoxicity against human KB cells after 3 days by MTT assay; conditions: 72 h
Outline: (§1)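 Cells grown in RPMI 1640 with 10% fetal calf serum were plated from suspension and held 12 h at 37 °C, 5% CO2. Test sample was then added and cells were cultured 3 days at 37 °C. MTT was added for 4 h at 37 °C, supernatant removed, formazan dissolved in DMSO, absorbance read at 570 nm. IC50 = concentration giving 50% growth inhibition versus untreated control.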

MCF7 = experiment: Cytotoxicity against human MCF7 cells after 3 days by MTT assay; conditions: MCF7, 72 h; outline: as §1
MGC-803 = experiment: Cytotoxicity against human MGC803 cells after 3 days by MTT assay; conditions: MGC-803, 72 h; outline: as §1
[1] = Cytotoxicity against human CNE2 cells after 3 days by MTT assay; conditions: CNE-2, 72 h; outline: as §1

Row | SMILES | IC50 (KB) [µM] | IC50 (MCF7) [µM] | IC50 (MGC-803) [µM] | IC50 [1] [µM]
1 | Cc1cc(C)nc(Oc2ccc(NC(=O)Nc3ccccc3)cc2)n1 | > 50 | – | – | –
2 | Cc1cccc(NC(=O)Nc2ccc(Oc3nc(C)cc(C)n3)cc2)c1 | > 50 | – | – | –
3 | Cc1cc(C)nc(Oc2ccc(NC(=O)Nc3ccc(OC(F)(F)F)cc3)cc2)n1 | 28.9 | > 50 | > 50 | 30.8
4 | Cc1cc(C)nc(Oc2ccc(NC(=O)Nc3ccc(F)cc3)cc2)n1 | 48.4 | > 50 | > 50 | 46.9
5 | Cc1cc(C)nc(Oc2ccc(NC(=O)Nc3ccc(Cl)cc3)cc2)n1 | 25.4 | > 50 | > 50 | 20.4
6 | Cc1cc(C)nc(Oc2ccc(NC(=O)Nc3ccc(Cl)cc3Cl)cc2)n1 | 31.8 | 47.8 | 35.4 | 38.9
7 | Cc1cc(C)nc(Sc2ccc(NC(=O)Nc3ccccc3)cc2)n1 | 25.7 | > 50 | 40.1 | 22
8 | Cc1cccc(NC(=O)Nc2ccc(Sc3nc(C)cc(C)n3)cc2)c1 | 47.8 | 37 | 25.3 | > 50
9 | Cc1cc(C)nc(Sc2ccc(NC(=O)Nc3ccc(OC(F)(F)F)cc3)cc2)n1 | 20 | 41.7 | 13.8 | 22.8
10 | Cc1cc(C)nc(Sc2ccc(NC(=O)Nc3ccc(F)cc3)cc2)n1 | 32.1 | > 50 | > 50 | 34.1
11 | Cc1cc(C)nc(Sc2ccc(NC(=O)Nc3ccc(Cl)cc3)cc2)n1 | 10.2 | 35.3 | 26.1 | 13.5
12 | Cc1cc(C)nc(Sc2ccc(NC(=O)Nc3ccc(Cl)cc3Cl)cc2)n1 | 15.5 | > 50 | > 50 | 23.2
13 | COc1ccc(NC(=O)Nc2ccc(Cl)cc2)cc1 | > 50 | > 50 | – | > 50
14 | COc1ccc(NC(=O)Nc2ccc(Cl)cc2Cl)cc1 | > 50 | > 50 | > 50 | > 50
15 | O=c1[nH]cc(F)c(=O)[nH]1 [FLUOROURACIL] | 11.9 | 15.2 | 12.6 | 13.1
